KCNQ1 act: potentiators or activators of human KCNQ1 potassium channel; CHO-K1 KCNQ1, thallium flux FluxOR fluorescence; stronger effect = higher value; 310,000 tested, 0.35% active; P51787; B-score at 10 µM;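 active = fluorescence ratio B-score, a plate-corrected score, at least three library SD, with initial intensity B-score within 5 SD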
Target sequence (P51787 whole entry, looked up): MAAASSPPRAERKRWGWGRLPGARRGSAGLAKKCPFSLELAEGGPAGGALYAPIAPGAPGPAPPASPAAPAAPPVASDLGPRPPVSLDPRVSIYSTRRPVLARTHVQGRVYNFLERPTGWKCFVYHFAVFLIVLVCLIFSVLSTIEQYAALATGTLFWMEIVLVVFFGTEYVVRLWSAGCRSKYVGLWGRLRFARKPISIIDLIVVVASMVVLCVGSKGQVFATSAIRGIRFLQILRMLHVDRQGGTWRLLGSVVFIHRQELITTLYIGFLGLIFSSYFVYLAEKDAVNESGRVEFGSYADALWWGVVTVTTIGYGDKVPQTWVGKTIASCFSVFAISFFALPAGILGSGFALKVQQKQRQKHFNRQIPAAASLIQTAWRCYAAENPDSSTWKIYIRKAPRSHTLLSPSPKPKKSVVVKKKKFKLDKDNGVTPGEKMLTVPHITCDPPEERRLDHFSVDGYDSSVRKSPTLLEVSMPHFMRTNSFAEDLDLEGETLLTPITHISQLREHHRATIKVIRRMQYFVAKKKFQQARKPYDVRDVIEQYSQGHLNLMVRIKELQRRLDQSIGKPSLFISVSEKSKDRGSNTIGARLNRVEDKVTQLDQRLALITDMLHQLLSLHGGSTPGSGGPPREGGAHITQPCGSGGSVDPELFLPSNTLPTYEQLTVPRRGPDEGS
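Medium – assay buffer, equal DMSO in all wells · Material – CHO-K1 cell line with stable KCNQ1 potassium channel expression · Signal – kinetic FluxOR thallium fluorescence, 10-s 1-Hz baseline, 110-s post-stimulus read · Compound – single concentration per compound, DMSO matched to controls · Schedule – 37 °C overnight plating, 90-min dark dye load, 20-min compound pretreatment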
Cl transport mod: modulates chloride dependent transport by human KCC2. Q9H2X9. KCC2 cells, thallium flux FluoZin-2 fluorescence. B-score of Tl+ flux slope (higher = more flux/activation; lower = inhibition) at 10 µM. 190,000 tested, 2.2% active. AID 1456;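 active = thallium flux slope and its plate-corrected score both differing from the plate sample mean at a set confidence after two filtering rounds, in either direction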;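 also: slope of fluorescence scaled to starting intensity during 10 to 20 s after thallium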
hERG protect: hERG (human) protection from proarrhythmic block; CHO-hERG, FluxOR thallium flux, dofetilide IC70 present; activation (rescue from dofetilide block), less the hit threshold, % at 10 µM; 310,000 tested, 0.51% active; AID 1511;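 active = activation above the mean of controls blocked by dofetilide plus 5 SD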;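 also: thallium influx through hERG after potassium depolarization seen as dye fluorescence rise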
KCNQ1 inh: inhibitors of human KCNQ1 potassium channel. P51787. 310,000 tested, 1.3% active. B-score at 10 µM. CHO-K1 KCNQ1, FluxOR thallium flux fluorescence; stronger effect = higher value;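 active = compounds whose thallium flux B-score, printed positive for inhibition, exceeds three library SD while starting fluorescence stays within three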;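 also: channel opened by potassium depolarization with thallium stimulus after 20 min compound exposure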
SUMO Mot1 rescue: inhibitors of SUMOylation pathway: yeast Mot1-301 growth rescue. S. cerevisiae Mot1-301 growth rescue, ATP luminescence, 38.5C; percent above DMSO median, 100 means doubled. growth rescue, % at 18.8 µM. 320,000 tested, 1% active. AID 2716;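 active = every valid replicate shows activation above 250% relative to neutral control wells; inactive = the rest, any valid replicate at or below 250%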;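 also: OY570 slx delta 5 strain wells were the positive control but not used for scaling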
AI-2 QS modul: modulates the Vibrio harveyi AI-2 quorum sensing system | activity change, % at 7.5 µM | Vibrio harveyi JMH597 AI-2 luminescence/OD600 ratio, 9 h; stronger effect = lower value; strain lacks LuxN and CqsS sensors; 0 = neutral-control median | AID 2094 | 300,000 tested, 0.4% active; in the data active = activity change below about -75%, passing the limit was not always enough;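 also: luminescence divided by OD600 gain over 9 h not by final OD600 alone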
KCNQ1 block val: reconfirmed blocker of the human KCNQ1 potassium channel; shares compounds with KCNQ1 inh; KCNQ1 cell line, FluxOR thallium flux fluorescence; inhibition, % at 10 µM; 1,600 tested, 93% active; AID 588353;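 active = primary screen active, with duplicate mean exceeding buffer control mean plus 3 SD of buffer wells, cut at about 28% in these data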;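 also: 0% = buffer control ratio and 100% = XE991 inhibitor control ratio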
CHO KCNQ1 ctr: KCNQ1 inhibitor counter-screen hit in parental CHO cells. shares compounds with KCNQ1 inh. parental CHO-K1, FluxOR thallium flux fluorescence ratio; stronger effect = lower value; zero means no signal rise above baseline. fluorescence ratio (Tl flux) at 10 µM. 1,600 tested, 21% active. AID 588366;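 active = mean of duplicate thallium-flux fluorescence ratios in parental host cells more than 5 SD below the buffer control mean, cut at about 0.38 in these data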;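 also: ratio is peak minus minimum fluorescence divided by baseline fluorescence; actives read low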
KCNQ1 APC inh: confirmation of human KCNQ1 potassium channel inhibitors by electrophysiology | calls only at 10 µM | 490 tested, 20% active | KCNQ1-CHO cells, automated patch clamp current | shares compounds with KCNQ1 inh | AID 624120;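 active = KCNQ1 current drop exceeding 3 SD of negative control wells, seen in both duplicate runs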;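 also: steady state current during a 2 s step from -80 to +40 mV; negative values mean current inhibition and positive values mean potentiation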
KCNQ2 spec: KCNQ1 inhibitor that also blocks rat KCNQ2 channel; inhibition, % at 10 µM; KCNQ2 cells, FluxOR thallium flux fluorescence; 1,600 tested, 71% active; shares compounds with KCNQ1 inh;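 active = mean percent inhibition of the KCNQ2 thallium signal more than 5 SD above the buffer-only control wells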;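 also: KCNQ2 expressed in CHO cells; 0% = buffer control wells and 100% = XE-991 inhibitor control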
KCNQ1 KCNE1 spec: selectivity of KCNQ1 inhibitors: inhibition of human KCNQ1/KCNE1 channel; 1,600 tested, 77% active; KCNQ1/KCNE1 cells, FluxOR thallium flux fluorescence; shares compounds with KCNQ1 inh; AID 652147; inhibition, % at 10 µM;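 active = mean percent inhibition of duplicate wells above the buffer-only control mean plus 3 SD of those controls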;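 also: 0% = buffer only wells and 100% = XE-991 inhibitor control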
Active calls of the source: *. The list is not random: actives were taken first. Their share in the collection is about 4.2%.

O=C(NNC(=S)NC1CCCCC1)c1sc2ccccc2c1Cl was read as KCNQ1 act inactive, Cl transport mod 1.9, hERG protect -9, KCNQ1 inh inactive, SUMO Mot1 rescue -7 and AI-2 QS modul 16.
For c1cncc(CNc2ncnc3sccc23)c1 the results were KCNQ1 act inactive, Cl transport mod -0.0045, hERG protect -11, KCNQ1 inh 10*, SUMO Mot1 rescue 0, AI-2 QS modul 10, KCNQ1 block val 0, CHO KCNQ1 ctr 0.46, KCNQ2 spec inactive and KCNQ1 KCNE1 spec inactive.
`CCCN1CCc2c(sc(NC(=O)c3ccc(S(=O)(=O)N(C)c4ccccc4)cc3)c2C(=O)NC)C1` gave KCNQ1 act inactive, hERG protect -30, KCNQ1 inh 15*, SUMO Mot1 rescue -7, AI-2 QS modul 14, KCNQ1 block val 144*, CHO KCNQ1 ctr 0.28*, KCNQ2 spec inactive and KCNQ1 KCNE1 spec active.
O=C(NC1CCCCC1)C(c1ccncc1)N(Cc1ccc2c(c1)OCO2)C(=O)c1cnsn1 (stereo not given) was read as KCNQ1 act inactive, Cl transport mod -0.15, hERG protect -7, KCNQ1 inh 7*, SUMO Mot1 rescue 1, AI-2 QS modul 4, KCNQ1 block val 65*, CHO KCNQ1 ctr 0.44, KCNQ2 spec inactive and KCNQ1 KCNE1 spec 72%*.
For O=C(Nc1ccc(Oc2ccc(NC(=O)c3ccco3)c(NC(=O)c3ccco3)c2)cc1)c1ccco1 the results were KCNQ1 act inactive, Cl transport mod -1.3, hERG protect -5, KCNQ1 inh inactive, SUMO Mot1 rescue 12 and AI-2 QS modul 13.
For COc1ccccc1-c1noc(-c2ccccc2C(=O)Nc2ccccc2)n1 the results were KCNQ1 act inactive, hERG protect -13, KCNQ1 inh inactive, SUMO Mot1 rescue 13 and AI-2 QS modul 22.
CCCSc1cc(N2CCOCC2)nc(-c2ccccc2Cl)n1 was read as KCNQ1 act inactive, Cl transport mod 0.0044, hERG protect -7, KCNQ1 inh inactive, SUMO Mot1 rescue -18 and AI-2 QS modul 31.
CN(C)S(=O)(=O)c1cccc(COC(=O)c2ccc(Cl)cc2O)c1 was read as KCNQ1 act inactive, Cl transport mod -0.049, hERG protect -24, KCNQ1 inh 7*, SUMO Mot1 rescue 185, AI-2 QS modul 5, KCNQ1 block val 121*, CHO KCNQ1 ctr 0.43, KCNQ1 APC inh inactive, KCNQ2 spec 96%* and KCNQ1 KCNE1 spec 117%*.
Screening Cc1ccc(S(=O)(=O)c2ccc(Oc3cccc(C)c3)cc2)cc1 returned KCNQ1 act inactive, hERG protect -16, KCNQ1 inh 8*, SUMO Mot1 rescue -28, AI-2 QS modul 50, KCNQ1 block val 112*, CHO KCNQ1 ctr 0.41, KCNQ1 APC inh inactive, KCNQ2 spec 108%* and KCNQ1 KCNE1 spec 114%*.
For COc1ccc(CCN2C(=O)c3[nH]nc(-c4ccccc4O)c3C2c2cccc(Cl)c2)cc1 (stereo not given) the results were KCNQ1 act inactive, Cl transport mod -0.0056, hERG protect -4, KCNQ1 inh 9*, SUMO Mot1 rescue 265, AI-2 QS modul 9, KCNQ1 block val 109*, CHO KCNQ1 ctr 0.46, KCNQ1 APC inh active, KCNQ2 spec 90%* and KCNQ1 KCNE1 spec 140%*.

From PubChem BioAssay
